From ChEMBL document CHEMBL1137008, “Cancer preventive agents 9. Betulinic acid derivatives as potent cancer chemopreventive agents” (Bioorg Med Chem Lett, 2009) come the findings set out here.

A short description of data set [1]: Cytotoxicity against human Raji cells assessed as cell viability at 1000 molar ratio after 48 hrs by trypan blue staining method. In kind it is cell-based. Conditions: read-out: Activity. The essentials:
(§1)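 Raji cells (EBV genome-carrying, Burkitt's lymphoma) grown in RPMI-1640 with 10% FBS; incubated 48 h at 37 °C with 4 mM n-butyric acid, 32 pM TPA and test compound in DMSO at stated compound/TPA molar ratio; viability determined by Trypan blue staining.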

A short description of data set [2]: Cytotoxicity against human Raji cells assessed as cell viability at 500 molar ratio after 48 hrs by trypan blue staining method. In kind it is cell-based. Conditions: read-out: Activity. The essentials:
as §1

A short description of data set [3]: Cytotoxicity against human Raji cells assessed as cell viability at 100 molar ratio after 48 hrs by trypan blue staining method. The data set is classed as cell-based. Conditions: read-out: Activity. The essentials: as §1
Data set [4] in a line: Cytotoxicity against human Raji cells assessed as cell viability at 10 molar ratio after 48 hrs by trypan blue staining method. Conditions: read-out: Activity. The data set is classed as cell-based. In short, it runs like this:
as §1

Data set [5] deals with Raji. Put plainly: Inhibition of TPA-induced EBV-early antigen activation in human Raji cells assessed as EA induction at 1000 molar ratio after 48 hrs relative to TPA. The data set is classed as cell-based. More on the design: scale not given: the % may be the effect or the level left. Conditions: human gammaherpesvirus 4. In short, it runs like this: (§2)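 Raji cells (virus non-producer, spontaneous EA activation <0.1%) incubated 48 h at 37 °C with 4 mM n-butyric acid plus 32 pM TPA and compound in DMSO; smears stained by indirect immunofluorescence with NPC patient EBV-EA-positive serum, ≥500 cells counted; EA-positive cells expressed relative to butyrate+TPA control (100%); triplicates; IC50 as mol ratio to 32 pmol TPA.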

Data set [6] relates to Raji. Put plainly: Inhibition of TPA-induced EBV-early antigen activation in human Raji cells assessed as EA induction at 500 molar ratio after 48 hrs relative to TPA. The data set is classed as cell-based. More on the design: scale not given: the % may be the effect or the level left. Conditions: human gammaherpesvirus 4. The essentials:
as §2

In data set [7] the test system is Raji. Put plainly: Inhibition of TPA-induced EBV-early antigen activation in human Raji cells assessed as EA induction at 100 molar ratio after 48 hrs relative to TPA. In kind it is cell-based. On the set-up: scale not given: the % may be the effect or the level left. Conditions: human gammaherpesvirus 4. The essentials:
as §2

The subject of data set [8] is Raji. Put plainly: Inhibition of TPA-induced EBV-early antigen activation in human Raji cells assessed as EA induction at 10 molar ratio after 48 hrs relative to TPA. The data set is classed as cell-based. On the set-up: scale not given: the % may be the effect or the level left. Conditions: human gammaherpesvirus 4. In short, it runs like this: as §2
Data set [9] can be described thus: Inhibition of TPA-induced EBV-early antigen activation in human Raji cells assessed as EA induction after 48 hrs relative to TPA. The data set is classed as cell-based, human gammaherpesvirus 4. The essentials: as §2

With `C=C(C)[C@@H]1CC[C@]2(C(=O)O)CC[C@]3(C)[C@H](CC[C@@H]4[C@@]5(C)CC(=O)C(C)(C)[C@@H]5CC[C@]43C)[C@@H]12`, the viability at 48 h, 1000 molar ratio in [1] came out at 60%. Also, the viability at 48 h, 500 molar ratio in [2] was greater than 80%. Further, the viability at 48 h, 100 molar ratio in data set [3] is greater than 80%. The viability at 48 h, 10 molar ratio in [4] was greater than 80%. The Activity in the data set on Raji [5] turned out to be 10.1%; with Raji [6] it was 36.4%; with Raji [7] it was 74.3%; with Raji [8] it was 100%. The IC50 in [9] is listed as 442 molar ratio.
Consider `C=C(C)[C@@H]1CC[C@]2(C(=O)O)CC[C@]3(C)[C@H](CC[C@@H]4[C@@]5(C)CC[C@H](OC(=O)CCCCCCC/C=C\C/C=C\CCCCC)C(C)(C)[C@@H]5CC[C@]43C)[C@@H]12`, for which the viability at 48 h, 1000 molar ratio in data set [1] worked out at 60%. Further, the viability at 48 h, 500 molar ratio in data set [2] was greater than 80%. Besides, the viability at 48 h, 100 molar ratio in [3] was greater than 80%. The viability at 48 h, 10 molar ratio in data set [4] is greater than 80%. Moreover, the Activity with Raji [5] came to 7.3%; with Raji [6], 37.9%; in the data set with Raji [7], 75.9%; with Raji [8] it was 94.8%. Moreover, in [9], the IC50 is 390 molar ratio.
On to `C=C(C)[C@@H]1CC[C@]2(C(=O)O)CC[C@]3(C)[C@H](CC[C@@H]4[C@@]5(C)CC[C@H](OC(=O)CCC/C=C\C/C=C\C/C=C\C/C=C\C/C=C\CC)C(C)(C)[C@@H]5CC[C@]43C)[C@@H]12`, for which the viability at 48 h, 1000 molar ratio in data set [1] was found to be 60%. In [2], the viability at 48 h, 500 molar ratio was greater than 80%. Moreover, the viability at 48 h, 100 molar ratio in data set [3] is greater than 80%. In addition, the viability at 48 h, 10 molar ratio in [4] was greater than 80%. Besides, the Activity with Raji [5] was determined as 15.3%; in the data set on Raji [6], 50.4%; with Raji [7], 80.1%; with Raji [8], 100%. Moreover, the IC50 in [9] is on record as 523 molar ratio.
As to `C=C(C)[C@@H]1CC[C@]2(C(=O)O)CC[C@]3(C)[C@H](CC[C@@H]4[C@@]5(C)CC[C@H](OC(=O)/C=C/C=C/C)C(C)(C)[C@@H]5CC[C@]43C)[C@@H]12`, the viability at 48 h, 1000 molar ratio in [1] came out at 70%. The viability at 48 h, 500 molar ratio in data set [2] is greater than 80%. In addition, the viability at 48 h, 100 molar ratio in data set [3] is greater than 80%. For the same compound, the viability at 48 h, 10 molar ratio in [4] is greater than 80%. For the same compound, the Activity with Raji [5] amounted to 0%; in the data set with Raji [6] it was 25.7%; in the data set with Raji [7], 65.7%; in the data set on Raji [8], 90.2%. Moreover, the IC50 in [9] stood at 295 molar ratio.
For `C=C(C)[C@@H]1CC[C@]2(C(=O)O)CC[C@]3(C)[C@H](CC[C@@H]4[C@@]5(C)C[C@H](OC(=O)CC(C)(C)C(=O)O)C(C)(C)[C@@H]5CC[C@]43C)[C@@H]12`, the viability at 48 h, 1000 molar ratio in [1] came out at 60%. Moreover, in data set [2], the viability at 48 h, 500 molar ratio is greater than 80%. Besides, the viability at 48 h, 100 molar ratio in data set [3] was greater than 80%. Also, the viability at 48 h, 10 molar ratio in [4] was greater than 80%. Further, the Activity stood at 5.7% in the data set on Raji [5], 35.6% in the data set on Raji [6], 73.1% in the data set with Raji [7] and 95.3% with Raji [8]. The IC50 in data set [9] came out at 352 molar ratio.
`C=C(C)[C@@H]1CC[C@]2(C(=O)O)CC[C@]3(C)[C@H](CC[C@@H]4[C@@]5(C)C[C@H](O)C(C)(C)[C@@H]5CC[C@]43C)[C@@H]12`: in [1], the viability at 48 h, 1000 molar ratio came out at 60%. The viability at 48 h, 500 molar ratio in data set [2] is greater than 80%. Also, the viability at 48 h, 100 molar ratio in data set [3] was greater than 80%. In addition, the viability at 48 h, 10 molar ratio in [4] is greater than 80%. For the same compound, the Activity in the data set on Raji [5] was 14.2%; with Raji [6], 39.2%; with Raji [7], 79%; in the data set with Raji [8], 100%. In addition, in data set [9], the IC50 stood at 475 molar ratio.
